Data published in ChEMBL document CHEMBL4406918, “Inhibitory Effects of Multivalent Polypeptides on the Proliferation and Metastasis of Breast Cancer Cells” (ACS Med Chem Lett, 2019).
pIC50: −log10 of the molar value. Active and inactive are the calls of the source. The rule behind the calls is not given here.

Assays:
4T1 [1] = assay: Antiproliferative activity against mouse 4T1 cells incubated for 24 hrs by MTT assay; assay type: functional, cell-based; conditions: 4T1, 24 h
How it was run: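 MTT viability assay on 4T1 cells after 24 h treatment. Concentrations included 0.1 mM and 0.2 mM, and IC50 was taken from the viability curve. Mean ± SD, n = 6.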

4T1 [2] = assay: Induction of cell death in mouse 4T1 cells incubated for 24 hrs by PI staining based inverted microscopic method; assay type: functional
How it was run: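 Live–dead staining of 4T1 cells after 24 h exposure to 0.4 mM, read by PI staining. A 0.8 mM level was also examined.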

4T1 [3] = assay: Inhibition of cell migration in mouse 4T1 cells assessed as wound closure rate at 10^-5 mM measured up to 36 hrs by inverted optical microscopic method based wound healing assay (reference value: 82%); assay type: functional; set-up: scale not given: the % may be the effect or the level left; conditions: at 10 nM
4T1 [4] = assay: Induction of apoptosis in mouse 4T1 cells assessed as necrotic cells at 10^-3 mM incubated for 24 hrs by Annexin V-FITC/PI based FACS analysis (reference value: 0.47%); assay type: functional
4T1 [5] = assay: Induction of apoptosis in mouse 4T1 cells assessed as late apoptotic cells at 10^-3 mM incubated for 24 hrs by Annexin V-FITC/PI based FACS analysis (reference value: 6.62%); assay type: functional
4T1 [6] = assay: Antiinvasive activity in mouse 4T1 cells assessed as cell invasion rate at 10^-5 mM incubated for 24 hrs by crystal violet staining based matrigel invasion assay relative to control; conditions: 4T1, 24 h
4T1 [7] = assay: Induction of cell cycle arrest in mouse 4T1 cells assessed as accumulation at G0/G1 phase at 10^-3 mM incubated for 24 hrs by PI staining based flow cytometric analysis (reference value: 37.78%); assay type: functional
4T1 [8] = assay: Induction of apoptosis in mouse 4T1 cells assessed as viable cells at 10^-3 mM incubated for 24 hrs by Annexin V-FITC/PI based FACS analysis (reference value: 92.2%); assay type: functional; conditions: 4T1, 24 h, read-out: Activity
4T1 [9] = assay: Induction of cell cycle arrest in mouse 4T1 cells assessed as accumulation at G2/M phase at 10^-3 mM incubated for 24 hrs by PI staining based flow cytometric analysis (reference value: 19.82%); assay type: functional
Erythrocyte = assay: Hemolytic activity in BALB/c mouse RBC at 3.2 mM incubated for 2 hrs by UV-Vis spectrophotometric analysis; assay type: ADME, cell-based; conditions: 3200 µM
How it was run: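 Hemolysis assay on red blood cells with dendrimers up to 3.2 mM. Result is expressed as hemolysis rate, with under 5% taken as acceptable.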

4T1 [10] = assay: Antitumour activity against mouse 4T1 cells xenografted in BALB/c mouse assessed as increase in cytotoxic tumor cell death at 10 mg/kg administered intratumorally and measured after 24 days by H and E staining based inverted optical microscopic method; assay type: functional, organism-based
How it was run: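 BALB/c mice bearing subcutaneous 4T1 tumours received 6 doses at 10 mg/kg body weight, matched for YSL monomer molar amount, with saline as control. Tumour sections were stained for H&E, CD31, Ki-67 and TUNEL. n = 5.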

4T1 [11] = assay: Induction of cell cycle arrest in mouse 4T1 cells assessed as accumulation at S phase at 10^-3 mM incubated for 24 hrs by PI staining based flow cytometric analysis (Rvb =42.35%); assay type: functional; conditions: at 0.001 mM
4T1 [12] = assay: Induction of apoptosis in mouse 4T1 cells assessed as early apoptotic cells at 10^-3 mM incubated for 24 hrs by Annexin V-FITC/PI based FACS analysis (reference value: 0.76%); assay type: functional
4T1 [13] = assay: Inhibition of metastasis in mouse 4T1 cells assessed as formation of pseudopods at 10^-5 mM incubated for 24 hrs by SEM analysis; assay type: functional, cell-based
How it was run: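 4T1 cells treated 24 h, then imaged by scanning electron microscopy for pseudopod formation. Dendrimers were tested at 0.2 mM and the reference at 10–5 mM.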

4T1 [14] = assay: Inhibition of metastasis in mouse 4T1 cells assessed as disruption in F-actin arrangement at 10^-5 mM incubated for 24 hrs by Hoechst 33342 staining based confocal laser scanning microscopic method; assay type: functional, cell-based
How it was run: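 After 24 h treatment, 4T1 cells were stained with Alexa Fluor 488 phalloidin for F-actin and Hoechst 33342 for nuclei, then imaged by fluorescence microscopy to assess cytoskeleton and cell morphology.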

4T1 [15] = assay: Inhibition of cell migration in mouse 4T1 cells assessed as migration frequency at 10^-5 mM incubated for 24 hrs by crystal violet staining based transwell assay relative to control; assay type: functional; set-up: scale not given: the % may be the effect or the level left
How it was run: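 Transwell migration assay on 4T1 cells after 24 h treatment. Rate was quantified from cell numbers on the underside of the porous membrane. Mean ± SD, n = 3.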

## CC(=O)O[C@H]1C(=O)[C@@]2(C)[C@H]([C@H](OC(=O)c3ccccc3)[C@]3(O)C[C@H](OC(=O)[C@H](O)[C@@H](NC(=O)c4ccccc4)c4ccccc4)C(C)=C1C3(C)C)[C@]1(OC(C)=O)CO[C@@H]1C[C@@H]2O [PACLITAXEL]
4T1 [1]
  pIC50: 6.00
4T1 [2]
  Activity: Dose-dependent effect
4T1 [3]
  Activity: 43%
4T1 [4]
  Activity: 0.62%
4T1 [5]
  Activity: 36.9%
4T1 [6]
  invasion rate at 0.01 µM: 34%
4T1 [7]
  Activity: 42.35%
4T1 [8]
  viability at 1 µM: 61.7%
4T1 [9]
  Activity: 13.02%
Erythrocyte
  Activity: Non-Toxic
4T1 [10]
  Activity: Active
4T1 [11]
  Activity: 44.64%
4T1 [12]
  Activity: 0.77%
4T1 [13]
  inhibition: inactive
4T1 [14]
  inhibition: Active
4T1 [15]
  Activity: 30%
